Columns and labels:
K562 = assay: Anti-proliferation assay; format: cell-based; settings: Homo sapiens, K562, 48 h, read-out: IC50 against proliferation, K562
Outline: (§1)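 Cells thawed, grown in RPMI 1640 + 10% FBS at 37 °C, 5% CO2; used in log phase. Seeded 10 000–12000 cells/well, after 4 h test compound added at working concentrations 0.16/0.8/4/20/100 μmol L−1 in complete medium. MTT (5 mg mL−1) added for 4 h, formazan dissolved in DMSO, absorbance at 570 nm.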

HEPG2 = assay: Anti-proliferation assay; format: cell-based; settings: Homo sapiens, HepG2, 48 h, read-out: IC50 against proliferation, HEPG2
Outline: as §1

MDA-MB-231 = assay: Anti-proliferation assay; format: cell-based; settings: Homo sapiens, MDA-MB-231, 48 h, read-out: IC50 against proliferation, MDA-MB-231
Outline: as §1

PLC/PRF/5 = assay: Anti-proliferation assay; format: cell-based; settings: Homo sapiens, PLC-PRF-5, 48 h, read-out: IC50 against proliferation, PLC/PRF/5
Outline: as §1

HuH7 = assay: Anti-proliferation assay; format: cell-based; settings: Homo sapiens, Huh-7, 48 h, read-out: IC50 against proliferation, HuH7
Outline: as §1

HEL = assay: Anti-proliferation assay; format: cell-based; settings: Homo sapiens, 48 h, read-out: IC50 against proliferation, HEL
Outline: as §1

[1] = In vivo PK study in Sprague Dawley rats; settings: male, rat, plasma
Outline: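 Male SD rats, 180–220 g, acclimatised one week, fasted 12 h. Single dose i.v. infusion (jugular vein cannula sampling) or oral; blood taken predose and to 24 h (i.v. from 0.083 h, oral from 0.25 h). Plasma by centrifugation, stored −20 °C, LC-MS/MS quantitation.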

[2] = Stability in simulated intestinal fluid; format: in vitro ADME; settings: 2 μM, 37 °C, pH 6.8, up to 24 h
Outline: (§2)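 Test compound at 2 μM final in simulated gastric fluid (NaCl, pepsin, HCl; pH 1.20) or simulated intestinal fluid (KH2PO4, pancreatin; pH 6.8), shaken at 37 °C, 600 rpm. At 0, 1, 2, 6, 24 h quenched with cold acetonitrile containing tolbutamide/labetalol IS, centrifuged 4 °C; remaining compound by LC/MS/MS peak area ratio analyte/IS, C18 column.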

[3] = Stability in simulated gastric fluid; format: in vitro ADME; settings: 2 μM, 37 °C, pH 1.20, up to 24 h
Outline: as §2

APN from porcine kidney = target: T1, APN from porcine kidney (Sus scrofa, UniProt P15145); assay: APN inhibition assay; format: biochemical
T1 sequence (P15145 1-963): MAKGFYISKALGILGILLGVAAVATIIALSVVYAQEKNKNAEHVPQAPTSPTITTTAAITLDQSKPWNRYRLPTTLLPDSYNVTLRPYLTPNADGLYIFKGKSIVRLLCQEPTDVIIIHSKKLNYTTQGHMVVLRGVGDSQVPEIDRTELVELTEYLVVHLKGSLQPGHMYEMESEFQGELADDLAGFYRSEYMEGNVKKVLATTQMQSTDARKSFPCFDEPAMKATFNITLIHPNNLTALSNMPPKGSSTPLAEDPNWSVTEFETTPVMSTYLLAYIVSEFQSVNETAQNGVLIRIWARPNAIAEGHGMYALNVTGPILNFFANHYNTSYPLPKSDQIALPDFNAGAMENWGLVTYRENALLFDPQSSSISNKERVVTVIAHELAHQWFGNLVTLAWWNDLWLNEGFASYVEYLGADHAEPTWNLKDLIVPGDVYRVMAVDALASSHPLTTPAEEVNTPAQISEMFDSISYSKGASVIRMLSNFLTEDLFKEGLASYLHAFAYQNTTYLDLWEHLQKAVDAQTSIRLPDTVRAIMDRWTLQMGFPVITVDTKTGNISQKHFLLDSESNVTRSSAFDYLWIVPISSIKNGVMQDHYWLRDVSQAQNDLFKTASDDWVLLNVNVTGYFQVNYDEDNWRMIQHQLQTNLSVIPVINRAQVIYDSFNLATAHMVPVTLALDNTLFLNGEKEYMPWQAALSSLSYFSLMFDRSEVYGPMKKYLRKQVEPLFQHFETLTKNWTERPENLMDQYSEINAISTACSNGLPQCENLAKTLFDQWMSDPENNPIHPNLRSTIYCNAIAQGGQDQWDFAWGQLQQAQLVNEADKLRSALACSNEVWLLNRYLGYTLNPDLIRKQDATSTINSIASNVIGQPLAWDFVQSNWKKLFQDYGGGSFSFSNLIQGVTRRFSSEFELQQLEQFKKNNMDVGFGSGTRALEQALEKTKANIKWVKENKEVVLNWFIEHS

[4] = Metabolic stability in mouse liver microsomes; format: in vitro ADME; settings: for CLint(liver): NADPH; for Remaining (NCF = 60 min): no co-factor
Outline: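 CD-1 mouse liver microsomes in 100 mM potassium phosphate buffer, preincubated 10 min at 37 °C with NADPH (1 mM final) or without co-factor. Test compound spiked to 1 μM final; testosterone positive control. Sampled at 5, 15, 30, 45, 60 min, quenched in cold acetonitrile with tolbutamide/labetalol IS, LC-MS/MS. T1/2 and CLint from first-order kinetics.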

rat thoracic aorta ring = assay: Rat aortic ring assay; settings: 5 μM, 9 days
Outline: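 Thoracic aortas from 8–10 week-old male SD rats, cleaned of fibroadipose tissue, cut into 1 mm rings, embedded between Matrigel layers. Test compound in M199 added; cultured at 37 °C, 5% CO2 for 9 days with medium plus compound renewed every three days. Micro-vessels imaged by inverted microscope at 100×.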

[5] = test system: human umbilical vein endothelial cells (HUVECs); assay: HUVEC tubular structure formation assay; format: cell-based; settings: 5 μM, 4 h on Matrigel
[6] = mouse liver microsomes, 1 μM, 60 min

Question: Which IC50 (K562) does the source give for `CC(C)C[C@H](NC(=O)[C@@H](O)[C@H](N)Cc1ccccc1)C(=O)O` [Bestatin, reference compound] here?
Answer: The IC50 was greater than 100 µM.

Question: And the IC50 (HEPG2)?
Answer: The IC50 was greater than 100 µM.

Question: What about the IC50 (MDA-MB-231) of the same compound?
Answer: The IC50 was greater than 100 µM.

Question: What about the IC50 (PLC/PRF/5) of the same compound?
Answer: The IC50 was greater than 100 µM.

Question: And the IC50 (HuH7)?
Answer: The IC50 was greater than 100 µM.

Question: And the IC50 (HEL)?
Answer: The IC50 was greater than 100 µM.

Question: Which Tmax ([1]; iv, 10 mg/kg) does the source give for `CC(C)C[C@H](NC(=O)NCc1cn(-c2ccccc2C(=O)OCn2cc(F)c(=O)[nH]c2=O)nn1)C(=O)NO` [Compound 3, (5-fluoro-2,4-dioxo-3,4-dihydropyrimidin-1(2H)-yl)methyl (S)-2-(4-((3-(1-(hydroxyamino)-4-methyl-1-oxopentan-2-yl)ureido)methyl)-1H-1,2,3-triazol-1-yl)benzoate] here?
Answer: The Tmax was 5 min.

Question: And the clearance ([1]; iv, 10 mg/kg)?
Answer: The clearance was 12.3 mL/min/kg.

Question: And the half-life ([1]; iv, 10 mg/kg)?
Answer: The half-life was 52 ± 23.2 min.

Question: What about the AUC(0-inf) ([1]; po, 50 mg/kg) of the same compound?
Answer: Its AUC(0-inf) is 510 ± 99.3 ng·h/mL.

Question: What about the AUC(0-t) ([1]; po, 50 mg/kg) of the same compound?
Answer: The AUC(0-t) was 484 ± 119 ng·h/mL.

Question: And the Cmax ([1]; po, 50 mg/kg)?
Answer: Its Cmax is 337 ± 158 ng/mL.

Question: What about the Tmax ([1]; po, 50 mg/kg) of the same compound?
Answer: The Tmax was 25 ± 8.64 min.

Question: What about the half-life ([1]; po, 50 mg/kg) of the same compound?
Answer: Its half-life is 266 ± 246 min.

Question: What about the “Stability in simulated intestinal fluid” value [2] of the same compound?
Answer: The value was “slowly cleaved”.

Question: What about the “Stability in simulated gastric fluid” value [3] of the same compound?
Answer: The value was “very stable”.

Question: And the IC50 (APN from porcine kidney)?
Answer: Its IC50 is 0.5 ± 0.29 µM.

Question: What about the “APN inhibitory activity, fold more potent than bestatin” value (APN from porcine kidney; vs positive control bestatin) of the same compound?
Answer: The value was “over 8 fold”.

Question: And the IC50 (K562)?
Answer: Its IC50 is 25.6 ± 12.3 µM.

Question: And the half-life at 1 μM ([4]; CD-1, mouse, liver microsomes)?
Answer: The half-life at 1 μM was 94.9 min.

Question: What about the microsomal CLint at 1 μM ([4]; CD-1, mouse, liver microsomes) of the same compound?
Answer: Its microsomal CLint at 1 μM is 14.6 µL/min/mg.

Question: And the “CLint(liver)” value ([4]; mouse liver microsomes, 1 μM)?
Answer: The value was 57.8 mL/min/kg.

Question: And the “Remaining (NCF = 60 min)” value [4, 6]?
Answer: Its value is 80.1%.

Question: What about the “Remaining (T = 60 min)” value ([4]; mouse liver microsomes, 1 μM, with NADPH, 60 min) of the same compound?
Answer: The value was 69.4%.

Question: What about the IC50 (HEPG2) of the same compound?
Answer: Its IC50 is greater than 100 µM.

Question: And the IC50 (MDA-MB-231)?
Answer: The IC50 was greater than 100 µM.

Question: What about the IC50 (PLC/PRF/5) of the same compound?
Answer: Its IC50 is greater than 100 µM.

Question: And the “Effect on micro-vessel growth of rat aortic ring” value (rat thoracic aorta ring)?
Answer: Its value is “could prevent the micro-vessel growth”.

Question: And the “Effect on HUVEC capillary tube formation” value [5]?
Answer: The value was “could inhibit the capillary tube formation”.

Question: What about the IC50 (HuH7) of the same compound?
Answer: Its IC50 is greater than 100 µM.

Question: And the IC50 (HEL)?
Answer: Its IC50 is 47.2 ± 19.3 µM.

Question: Which “CLint(liver)” value ([4]; mouse liver microsomes, 1 μM) does the source give for `C[C@]12CC[C@H]3[C@@H](CCC4=CC(=O)CC[C@@]43C)[C@@H]1CC[C@@H]2O` [Testosterone, reference compound] here?
Answer: The value was 998.5 mL/min/kg.

Question: What about the “Remaining (NCF = 60 min)” value [4, 6] of the same compound?
Answer: The value was 91.0%.
